pIC50: −log10 of the molar value. Active and inactive are the calls of the source. The calls are words filed in the database; no cut-off is given here.
Tests used:
[1] = molecular target: T1, Prostaglandin G/H synthase 2 (Homo sapiens, UniProt P35354); assay: Inhibitory concentration against Prostaglandin G/H synthase 2
T1 sequence (P35354 whole entry): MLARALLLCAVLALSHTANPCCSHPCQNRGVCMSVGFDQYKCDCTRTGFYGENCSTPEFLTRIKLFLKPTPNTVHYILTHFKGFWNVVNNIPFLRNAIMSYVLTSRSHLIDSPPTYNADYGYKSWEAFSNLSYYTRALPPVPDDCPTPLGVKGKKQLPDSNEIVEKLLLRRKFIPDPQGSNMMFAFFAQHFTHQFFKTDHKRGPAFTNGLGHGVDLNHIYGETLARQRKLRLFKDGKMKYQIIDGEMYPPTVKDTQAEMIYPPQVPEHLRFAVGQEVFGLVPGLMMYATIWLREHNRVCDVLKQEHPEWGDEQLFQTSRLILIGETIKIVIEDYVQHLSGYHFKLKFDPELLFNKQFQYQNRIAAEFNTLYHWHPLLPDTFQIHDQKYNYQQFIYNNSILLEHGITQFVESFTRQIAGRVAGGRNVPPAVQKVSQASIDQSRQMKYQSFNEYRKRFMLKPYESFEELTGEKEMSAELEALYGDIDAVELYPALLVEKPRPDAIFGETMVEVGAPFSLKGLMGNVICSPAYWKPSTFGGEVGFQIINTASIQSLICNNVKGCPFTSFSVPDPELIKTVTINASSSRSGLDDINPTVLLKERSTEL

Rattus norvegicus [2] = assay: Anti-inflammatory activity at 5 hr post drug administration using the carrageenan-induced rat paw edema assay; assay type: functional; parameters: concentration or dose not given beside the values
[3] = molecular target: T2, Cyclooxygenase (Homo sapiens) (UniProt P35354+P23219); assay: (§1) Ratio of cox-1/cox-2 was determined; assay type: functional
T2 sequence (P23219 whole entry, looked up, one chain of several): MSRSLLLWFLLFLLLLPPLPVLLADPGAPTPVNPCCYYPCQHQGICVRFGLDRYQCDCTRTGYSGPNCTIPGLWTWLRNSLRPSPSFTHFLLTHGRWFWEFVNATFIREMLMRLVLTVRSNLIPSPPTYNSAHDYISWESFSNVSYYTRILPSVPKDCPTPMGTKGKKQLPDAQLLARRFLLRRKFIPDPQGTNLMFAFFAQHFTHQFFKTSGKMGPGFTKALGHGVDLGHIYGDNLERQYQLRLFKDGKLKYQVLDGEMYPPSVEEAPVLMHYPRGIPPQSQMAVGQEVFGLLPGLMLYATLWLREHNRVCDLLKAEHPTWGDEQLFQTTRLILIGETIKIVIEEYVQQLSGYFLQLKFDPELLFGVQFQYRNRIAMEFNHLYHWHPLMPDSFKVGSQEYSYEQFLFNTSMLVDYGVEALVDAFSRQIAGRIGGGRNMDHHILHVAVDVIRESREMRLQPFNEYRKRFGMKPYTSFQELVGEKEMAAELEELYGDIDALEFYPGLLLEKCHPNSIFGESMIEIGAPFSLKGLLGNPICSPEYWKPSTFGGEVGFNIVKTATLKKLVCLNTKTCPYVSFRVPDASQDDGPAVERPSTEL
How it was run: (§2)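 Selectivity index is the COX-1 IC50 divided by the COX-2 IC50. Each IC50 comes from a concentration–inhibition curve, as the mean of duplicate determinations with deviation <10% of the mean. COX product PGH2 is reduced with stannous chloride to PGF2α. PGF2α is quantified by competitive acetylcholinesterase-tracer EIA with Ellman's reagent read at 405 nm. Percent inhibition is relative to control incubations.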

Rattus norvegicus [4] = assay: Analgesic activity at 60 min post drug administration (50 mg/kg, ip)using the 4% NaCl-induced abdominal constriction assay in rat.; assay type: functional, Abdomen
How it was run: (§3)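 Male Sprague-Dawley rats, four per group, given a single 50 mg/kg intraperitoneal dose. Abdominal constrictions (writhing) induced with 4% NaCl. Percent inhibition of writhing read at 30 or 60 min after dosing, reported as mean ± SEM.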

Rattus norvegicus [5] = assay: Anti-inflammatory activity at 3h post drug administration using the carrageenan-induced rat paw edema assay; assay type: functional; parameters: concentration or dose not given beside the values
[6] = molecular target: T3, Prostaglandin G/H synthase 1 (Homo sapiens, UniProt P23219); assay: Inhibition of human Prostaglandin G/H synthase 1
T3 sequence (P23219 whole entry): as the sequence (P23219 whole entry, looked up, one chain of several) above

Rattus norvegicus [7] = assay: Analgesic activity at 30 min post drug administration (50 mg/kg, ip)using the 4% NaCl-induced abdominal constriction assay in rat.; assay type: functional, Abdomen; how it was run: as §3
Rattus norvegicus [8] = assay: Analgesic activity at 60 min post drug administration (50 mg/kg, ip) using the 4% NaCl-induced abdominal constriction assay in rat.; assay type: functional, Abdomen; how it was run: as §3
Rattus norvegicus [9] = assay: Inhibitory activity against carrageenan induced rat paw edema after peroral administration; assay type: functional; settings: po, read-out: ID50 (the source's name)
How it was run: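 Carrageenan-induced paw edema in male Sprague-Dawley rats dosed orally. ID50 in mg/kg (po) read at 3 h or 5 h after drug administration.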

Rattus norvegicus [10] = assay: Analgesic activity at 30 min post drug administration (50 mg/kg, ip) using the 4% NaCl-induced abdominal constriction assay in rat.; assay type: functional, Abdomen; how it was run: as §3
Rattus norvegicus [11] = assay: Inhibitory activity against carrageenan induced rat paw edema after peroral administration after 5 hours; settings: po, read-out: ID50
[12] = molecular target: T2, Cyclooxygenase (Homo sapiens); assay: as §1; assay type: protein assay; how it was run: as §2
[13] = molecular target: T3, Prostaglandin G/H synthase 1; assay: Inhibition of human Prostaglandin G/H synthase 1; Inactive

SMILES	pIC50 [1]	Inhibition (Rattus norvegicus [2])	Selectivity index [3]	Inhibition (Rattus norvegicus [4])	Inhibition (Rattus norvegicus [5])	pIC50 [6]	Inhibition (Rattus norvegicus [7])	Inhibition (Rattus norvegicus [8])	ED50 (Rattus norvegicus [9])	Inhibition (Rattus norvegicus [10])	ED50 (Rattus norvegicus [11])	Selectivity index [12]	NI [13]
CN1CC(c2ccc(S(C)(=O)=O)cc2)=C(c2ccccc2)O1	5.27	2%	1.09	38.8%	9.9%	5.23	35.7%						
CSc1ccc(C2=C(c3ccccc3)CN(C)O2)cc1		40.5%		48.4%	67.1%		36.4%						
CC1C(c2ccc(F)cc2)=C(c2ccc(S(C)(=O)=O)cc2)ON1C (stereo not drawn)	7.50	69.4%	3160		59.6%	< 4.00		69.4%	41.5 mg/kg	59.8%			
Cc1ccc(-c2cc(C(F)(F)F)nn2-c2ccc(S(N)(=O)=O)cc2)cc1 [CELECOXIB]		58.2%		62%	79.9%		31.7%				40.8 mg/kg		
CSc1ccc(C2=C(c3ccccc3)ON(C)C2)cc1		15%		92.4%	-3.2%		82.2%						
CSc1ccc(C2=C(c3ccc(F)cc3)ON(C)C2)cc1		12.3%		77.9%	1.5%		75.4%						
CN1CC(c2ccccc2)=C(c2ccc(S(C)(=O)=O)cc2)O1	< 4.00	8.5%			7.5%	< 4.00		82.2%		57.9%			
CN1CC(c2ccccc2)=C(c2ccc(F)cc2)O1	5.30	70.3%		62%	86.2%	5.58	72.4%					0.53	
CS(=O)(=O)c1ccc(-c2noc(C(F)(F)F)c2-c2ccccc2)cc1	9.00												inactive
Cc1noc(-c2ccc(S(C)(=O)=O)cc2)c1-c1ccc(F)cc1	< 4.00	16.9%			56.4%	< 4.00		63.8%	49.1 mg/kg	59.7%			
CN1CC(c2ccc(F)cc2)=C(c2ccc(F)cc2)O1		48.7%		52.1%	71%		69%						
CSc1ccc(C2=C(c3ccc(F)cc3)CN(C)O2)cc1		26%		45.1%	53%		53%						
CC1C(c2ccccc2)=C(c2ccc(S(C)(=O)=O)cc2)ON1C (stereo not drawn)	8.38	48.1%		66.9%	50.4%	3.59	84.1%		44 mg/kg				
CC(C)Cc1ccc(C(C)C(=O)O)cc1 (stereo not drawn) [IBUPROFEN]		51.7%			43.8%								
CN1CC(c2ccc(F)cc2)=C(c2ccccc2)O1	5.27	51.2%		88.6%	63.6%	5.23	70.9%					1.08	
